In ChEMBL document CHEMBL3872225, “Synthesis, binding assays, cytotoxic activity and docking studies of benzimidazole and benzothiophene derivatives with selective affinity for the CB2 cannabinoid receptor” (Eur J Med Chem, 2016):
pIC50, pKi: −log10 of the molar value.

Assays:
[1] = Cytotoxicity against resistant human HCT116 cells assessed as reduction in cell viability measured after 72 hrs by MTT assay; assay type: functional, cell-based; settings: HCT-116, 72 h
In short: (§1)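 Cells kept in RPMI 1640 with 5% FBS, penicillin/streptomycin, 37 °C, 5% CO2. Seeded at 10,000 cells/well, then exposed to compounds at 0.001–10 μM in 5% FBS-RPMI for 72 h at 37 °C. MTT added for 4 h, formazan dissolved overnight in 10% SDS/0.1 mM HCl, absorbance read at 570 nm. […] Etoposide as positive control.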

Cannabinoid receptor 2 [2] = target: T1, Cannabinoid receptor 2 (Homo sapiens, UniProt P34972); experiment: Displacement of [3H]CP-55940 from human recombinant CB2 receptor expressed in HEK293 cell membranes at 1 uM incubated for 1.5 hrs relative to control
In short: (§2)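 Single-point screen on HEK-293 membranes overexpressing human CB1 or CB2. […] Compounds displacing more than 50% at 1 μM went on to full curves.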

[3] = Cytotoxicity against human H1975-1 cells assessed as reduction in cell viability measured after 72 hrs by MTT assay; assay type: functional, cell-based; in short: as §1
[4] = Cytotoxicity against African green monkey Vero cells assessed as reduction in cell viability measured after 72 hrs by MTT assay; assay type: toxicity, cell-based; settings: Chlorocebus sabaeus (African green monkey); in short: as §1
[5] = Cytotoxicity against human HeLa cells assessed as reduction in cell viability measured after 72 hrs by MTT assay; assay type: functional, cell-based; in short: as §1
[6] = Cytotoxicity against human HL60 cells assessed as reduction in cell viability measured after 72 hrs by MTT assay; assay type: functional, cell-based; settings: HL-60, 72 h; in short: as §1
Cannabinoid receptor 1 = Cannabinoid receptor 1 (Homo sapiens, UniProt P21554); experiment: Displacement of [3H]CP-55940 from human recombinant CB1 receptor expressed in HEK293 cell membranes incubated for 1.5 hrs
In short: (§3)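 Membranes from HEK-293 cells overexpressing human CB1 or CB2 incubated with increasing compound concentrations and 0.5 nM [3H]CP-55,940 at 30 °C for 1.5 h. […] Selectivity index is Ki CB1/Ki CB2.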

Homo sapiens = species on record: Homo sapiens; experiment: Selectivity index, ratio of Ki for displacement of [3H]CP-55940 from human recombinant CB1 receptor to Ki for displacement of [3H]CP-55940 from human recombinant CB2 receptor; in short: as §3
[7] = target: Cannabinoid receptor 1 (CB1) (Homo sapiens, UniProt P21554); experiment: Displacement of [3H]CP-55940 from human recombinant CB1 receptor expressed in HEK293 cell membranes at 1 uM incubated for 1.5 hrs relative to control; settings: probe [3H]CP-55940; in short: as §2
Cannabinoid receptor 2 [8] = target: T1, Cannabinoid receptor 2; experiment: Displacement of [3H]CP-55940 from human recombinant CB2 receptor expressed in HEK293 cell membranes incubated for 1.5 hrs; in short: as §3

Cannabinoid receptor 1 (CB1), sequence (P21554 whole entry): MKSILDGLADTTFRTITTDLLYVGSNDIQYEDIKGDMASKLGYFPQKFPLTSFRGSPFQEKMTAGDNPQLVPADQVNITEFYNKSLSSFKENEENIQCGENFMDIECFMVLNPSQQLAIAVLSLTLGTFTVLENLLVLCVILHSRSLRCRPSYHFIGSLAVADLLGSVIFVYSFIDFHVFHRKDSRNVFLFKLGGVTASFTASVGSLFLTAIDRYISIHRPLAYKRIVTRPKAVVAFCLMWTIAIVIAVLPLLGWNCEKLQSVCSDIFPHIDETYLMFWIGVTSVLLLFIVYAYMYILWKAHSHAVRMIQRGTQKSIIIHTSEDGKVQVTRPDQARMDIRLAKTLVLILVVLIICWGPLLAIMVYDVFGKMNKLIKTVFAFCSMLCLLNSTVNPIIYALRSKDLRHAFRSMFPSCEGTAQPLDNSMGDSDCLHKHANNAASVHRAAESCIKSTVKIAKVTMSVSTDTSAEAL
Cannabinoid receptor 1, sequence (P21554 whole entry): as above
T1 sequence (P34972 whole entry): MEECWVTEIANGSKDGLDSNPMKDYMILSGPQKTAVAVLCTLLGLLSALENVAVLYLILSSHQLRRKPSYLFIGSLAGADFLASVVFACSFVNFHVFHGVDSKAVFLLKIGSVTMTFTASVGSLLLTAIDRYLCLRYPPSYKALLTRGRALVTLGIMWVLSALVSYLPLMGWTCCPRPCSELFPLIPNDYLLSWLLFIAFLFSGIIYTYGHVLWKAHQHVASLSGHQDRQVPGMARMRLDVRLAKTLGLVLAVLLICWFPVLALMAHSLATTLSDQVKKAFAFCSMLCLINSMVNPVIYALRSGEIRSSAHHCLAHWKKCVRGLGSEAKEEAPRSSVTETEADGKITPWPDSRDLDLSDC

Row | Compound | pIC50 [1] | inhibition (Cannabinoid receptor 2 [2]) | pIC50 [3] | IC50 at 72 h [4] | pIC50 [5] | pIC50 [6] | pIC50 (Cannabinoid receptor 1) | pKi (Cannabinoid receptor 1) | Ratio Ki (Homo sapiens) | inhibition at 1.5 h, 1 µM [7] | pIC50 (Cannabinoid receptor 2 [8]) | pKi (Cannabinoid receptor 2 [8])
1 | CCCc1sc2ccccc2c1C(=O)c1cccc2ccccc12 | < 5.00 | > 50% | < 5.00 | > 10 µM | < 5.00 | 6.89 | 6.00 | 6.22 | 0.6 | > 50% | 5.37 | 6.00
2 | O=C(c1cccc2ccccc12)n1c(C2CCC2)nc2ccccc21 | < 5.00 | > 50% | < 5.00 | > 10 µM | < 5.00 | 6.74 | 5.01 | 5.24 | 4.14 | > 50% | 5.26 | 5.85
3 | COc1ccc(C(=O)c2c(CC(C)C)sc3ccccc23)cc1 | < 5.00 | > 50% | < 5.00 | > 10 µM | < 5.00 | 7.18 | 5.12 | 5.34 | 46 | > 50% | 6.15 | 7.00
4 | COc1ccc(C(=O)n2c(-c3ccc(OC)cc3)nc3ccccc32)cc1 | < 5.00 | > 50% | < 5.00 | > 10 µM | < 5.00 | 6.76 | < 5.00 | < 5.00 | > 6.7 | > 50% | 5.23 | 5.82
